MITF act: MITF TRPM1 promoter activation in melanoma cells; 0.75% of 300,000 active; SK-MEL-5 TRPM1-promoter luciferase, 24 h; % of positive control, neutral wells = 0; AID 588334; activation, % at 12.5 µM;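 active = mean activation of at least 80% with every replicate also reaching 80%; inconclusive = mean reaches 80% but some replicate falls short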;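 also: 0% = neutral control wells and 100% = parthenolide positive control wells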
Xi reactivation: reactivates the inactive X chromosome in mouse fibroblasts | XiGFP mouse fibroblasts, % GFP-positive cells imaging, 3 d; cells co-treated with 5-aza-dC sensitizer; scaled so ellipticine positive control = 100% | activation, % at 7.58 µM | 0.055% of 360,000 active | AID 743238;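 active = mean normalized replicate activation at least 10% and every replicate at or above 10%; inconclusive = only one of the two criteria met; inactive = mean below 10% and not all replicates reach 10%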;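 also: 0% = median of on-plate neutral control wells and 100% = ellipticine 6 µM median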
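Assay system: SV40-immortalized XiGFP fibroblast cells, line 68-5-11; buffer or medium: DMEM plus 5-aza-dC sensitizer; compound: one concentration, pinned; timing: compounds 3 days, fix/stain 15 min at room temperature; benchmarks: positive control ellipticine, 6 µM final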
esBAF inh: SWI/SNF esBAF complex inhibition; mouse ES cells, Bmi1-luciferase knock-in reporter, 24 h; 100% = twice the neutral-well signal; reporter increase, % at 12.5 µM; 2% of 350,000 active; AID 602393; in the data active = activation above about 40%; inconclusive = no clear call, values can overlap the other calls;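 also: 0% = median of the plate's neutral control wells and 100% = double that signal; a rise in the Bmi1 reporter signal indicates esBAF inhibition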
Vif inh: HIV Vif inhibition; 0.35% of 340,000 active; HEK293T cells, Vif self-association by quenched fluorescence, imaging, 24 h; inhibition, % at 7.49 µM; in the data active = inhibition above about 50%, passing the limit was not always enough; inconclusive = no clear call, values can overlap the other calls; inactive = below about 31%
Wnt bcat act: activates Wnt/beta-catenin signaling in a reporter cell assay. activation, % at 9.35 µM. AID 743398. activator, plate reader. 1.2% of 300,000 active; in the data active = activation above about 30%, passing the limit was not always enough; inconclusive = no clear call, values can overlap the other calls;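 also: 0% = neutral control wells and 100% = positive control wells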
An asterisk follows results filed as active; i = inactive; ? = inconclusive; / = no result given. Shown are actives, neighbours in structure and some others; about 2.6% of the full set was active somewhere.

SMILES | MITF act | Xi reactivation | esBAF inh | Vif inh | Wnt bcat act
COc1ccc(-c2ccc3c(c2)[C@H]2[C@H](CCN2C(=O)NC2CCCC2)[C@H](CO)N3C)cc1 | / | 0 | / | / | /
COc1ccc(NC(=O)c2cc3ccccc3oc2=O)c(OC)c1 | / | 0 | 47* | -8 | 27
CC(=O)c1cc(F)ccc1OCC(=O)Nc1ccc2c(c1)OCO2 | ? | 0 | 7 | / | 53*
Cc1cccc(-c2nc(CN3CCN(Cc4cccc(F)c4)CC3)c(C)o2)c1 | 5 | 0 | 0 | -5 | 49*
O=C(CC(F)(F)F)N1C[C@@H]2[C@H](c3ccccc31)[C@@H](CO)N2C(=O)Cc1ccccc1 | / | 0 | 1 | / | /
O=C(NCC1CCCO1)c1ccc(/C=N/O)nc1 (configuration not stated) | / | / | 1 | 11 | -1
CC(=O)c1ccc(N/C=C\C(=O)c2ccc(C)cc2)cc1 | 93* | 0 | / | -6 | 66*
COc1ccc2c(c1)CC/C(=C\c1ccc(C)o1)C2=O | 87* | 0 | 40 | -4 | 16
Cc1sc(NC(=O)C2CCCCC2)c(C#N)c1-c1ccccc1 | 79 | / | 93* | / | 42*
Cc1c(/C=N/NC(=O)c2sc3ccccc3c2Cl)cnn1C | 14 | / | 14 | -7 | /
COc1cccc(C(=O)Nc2ccc3c(c2)C(=O)N(C)[C@@H]2CC[C@@H](CC(=O)NCC(F)(F)F)O[C@H]2CO3)c1 | / | 0 | 3 | / | /
N/C(=N\OC(=O)c1ccc(Cl)cc1[N+](=O)[O-])c1cccnc1 | / | 0 | / | -6 | 37*
O=C(NCC[C@@H]1CC[C@H](NS(=O)(=O)c2ccccc2F)[C@@H](CO)O1)c1ccc(F)cc1 | / | 0 | 4 | / | /
Cc1cc(NCc2ccccc2)n2ncc(-c3ccccc3)c2n1 | 104* | 0 | 21 | -9 | 28
CCOC(=O)c1cc2occc2n1CC(=O)N1CCOCC1 | 0 | / | -7 | 60* | /
O=C(COc1ccc(Cl)cc1)Nc1cccc(-c2ccc(N3CCOCC3)nn2)c1 | 71 | 0 | -38 | -15 | 30
COc1ccc(-c2cn3c(C)c(C(=O)NCCN4CCOCC4)sc3n2)cc1 | / | / | 56* | -5 | /
O=C(CCc1ccccc1)Nc1ccc(Cl)cn1 | 19 | / | 43* | ? | /
CC1CCN(c2oc(-c3ccccc3Cl)nc2C#N)CC1 | 94* | / | 53* | ? | 15
Clc1ccc(-c2cc(COc3ccccc3)on2)cc1 | 70 | 0 | 51* | -1 | 9
COC(=O)c1sc(NC(=O)COc2ccccc2OC)nc1C | -4 | / | -9 | 3 | /
Cc1ccc2nc(-c3cccc(S(=O)(=O)N4CCCC4)c3)cn2c1 | 29 | 0 | 64* | -3 | 13
CCCOc1ccc2c(C)c(CC(=O)OC)c(=O)oc2c1 | 125* | / | 68* | -10 | /
Cn1nc(C(F)(F)F)c2cc(C(=O)Nc3ccc(F)cc3)sc21 | -10 | 0 | / | -2 | -4
COC(=O)C1CCN(C(=O)C2CCC(=O)N(CCc3cccc(F)c3)C2)CC1 (configuration not stated) | 19 | 0 | 53* | 8 | 3
SMILES | MITF act | Xi reactivation | esBAF inh | Vif inh | Wnt bcat act
O=C(CNC(=O)c1cccs1)Nc1ccc2c(c1)OCCO2 | 47 | 0 | -7 | -5 | 31*
Fc1ccccc1N=C1NN=C(c2ccccc2)CS1 | 50 | 0 | 53* | -12 | -1
O=C(O)c1cc(N/N=C/c2cccc3ccccc23)ccc1Cl | 100* | 0 | 80* | 2 | 27
COc1cc(C=C2CCCC(=Cc3ccc(OCC4CO4)c(OC)c3)C2=O)ccc1OCC1CO1 (configuration not stated) | / | 1 | / | 62* | -6
COc1ccc(CN2[C@@H]3CN(C(=O)c4ccccc4)c4ccccc4[C@@H]3[C@@H]2CO)cc1 | / | 0 | 5 | / | /
C[C@@H]1CN([C@H](C)CO)C(=O)c2cc(NS(C)(=O)=O)ccc2O[C@H]1CN(C)S(=O)(=O)c1ccc(Cl)cc1 | / | 0 | -1 | / | /
CC(=O)c1ccc(NC(=O)CCc2nnc3ccc(N4CCCC4)nn23)cc1 | 43 | 0 | 57* | 2 | 10
CC=Cc1ccc2n(c1=O)C[C@H]1[C@H](CO)[C@@H](C(=O)NCCN3CCCC3)N(C(=O)NC(C)C)[C@@H]21 (mixture of isomers) | / | 0 | -4 | / | /
COc1ccc(NC(=O)Nc2cccc3c2O[C@@H](CN(C)S(=O)(=O)c2cccs2)[C@@H](C)CN([C@H](C)CO)C3=O)cc1 | / | 0 | 7 | / | /
O=C(C[C@H]1C=C[C@@H](NC(=O)C2CCC2)[C@H](CO)O1)NCC1CC1 | / | 0 | 0 | / | /
COc1cccc2sc(Nc3nnc(-c4cccs4)o3)nc12 | / | / | -14 | 0 | 59*
Cc1ccc(Nc2nc(=O)[nH]nc2C)cc1 | 1 | / | 2 | / | /
COc1cccc(CNc2cccc(C(F)(F)F)c2)c1O | -3 | 0 | -6 | 1 | 0
CC(=O)c1cccc(Nc2nc(-c3cccnc3)cs2)c1 | / | 0 | 54* | 7 | 17
COc1ccccc1NC(=O)c1sc2nc(N3CCOCC3)c3c(c2c1N)CCCC3 | 35 | 0 | -6 | 3 | 0
COCC(=O)N1CC2(C1)[C@@H](c1ccccc1)[C@H](CO)N2C(=O)c1ccncc1 | / | 0 | / | / | /
Cc1ccc(-c2cnn(-c3cccc([N+](=O)[O-])c3)c2N)cc1 | 64 | / | 83* | -9 | /
C[C@H]1CN([C@@H](C)CO)C(=O)c2cc(C#CC3CCCCC3)cnc2O[C@@H]1CN(C)Cc1cncnc1 | / | -1 | -2 | / | /
CCN(CC)S(=O)(=O)c1cccc(C(=O)Nc2ccc(Cl)cn2)c1 | / | / | 31 | -23 | 4
C[C@H](CO)N1C[C@H](C)[C@H](CN(C)S(=O)(=O)c2cccs2)Oc2c(NC(=O)Nc3ccccc3)cccc2C1=O | / | 0 | 0 | / | /
CSc1ccccc1NC(=O)c1ccc(Br)o1 | 48 | / | 52* | 29 | 6
CC1CCCN(C(=O)CSc2nnc(-c3cccs3)o2)C1 (configuration not stated) | 89* | 0 | 15 | 10 | 13
COc1ccc(C(=O)/C=C/c2cc(C(=O)O)cc3c2OCOC3)c(O)c1 | -6 | 0 | 59* | 6 | 0
C[C@@H]1CN([C@@H](C)CO)C(=O)c2c(c3ccccc3n2C)-c2ccccc2CO[C@H]1CN(C)Cc1ccc(Cl)c(Cl)c1 | / | 0 | / | / | /
Cc1nnc(CN(C)C(=O)c2cc(COc3ccc(C)c(C)c3)on2)o1 | 24 | 0 | 11 | -4 | 0
C[C@H]1CN([C@@H](C)CO)C(=O)c2cccc(NS(=O)(=O)c3ccc(Cl)cc3)c2O[C@H]1CN(C)Cc1ccc(C(=O)O)cc1 | / | -1 | -3 | / | /
COc1cccc(-c2cnc(C(O)c3ccc(F)cc3)[nH]2)c1 (configuration not stated) | / | 0 | 56* | -2 | 2

Screening results as filed in PubChem BioAssay.
